TPT1 inh: Candida albicans TPT1 enzyme inhibitors, primary screen, biochemical, fluorescence polarization | tRNA 2'-phosphotransferase TPT1 (Candida albicans SC5314) | recombinant caTPT1, FP RNA substrate dephosphorylation | inhibition, % at 5 µM | actives 0.81% (n = 300,000);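 active = inhibition above the mean of all tested compounds plus 3 SD, set per screening campaign, cut at about 24% in these data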
HNF4A DNA FP: change in binding of human HNF4A to DNA, primary screen, biochemical, fluorescence polarization, FITC-DNA; Hepatocyte nuclear factor 4-alpha (Homo sapiens), P41235; 1 h; activity change, % at 10 µM; actives 0.3% (n = 360,000); in the data active = activity change above about 30%, passing the limit was not always enough
Rpn11 inh: Rpn11 (PSMD14) deubiquitinase inhibitors, primary screen, biochemical, fluorescence polarization, uHTS; 26S proteasome non-ATPase regulatory subunit 14 (Homo sapiens), O00487; actives 0.59% (n = 360,000); human 26S proteasome, Ub4-pepOG fluorescence polarization; 20S core pre-blocked with epoxomicin; inhibition, % at 20 µM;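 active = inhibition at 20 µM, scaled to each plate's controls, above about 33%, limit read from the data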
CSN deneddyl inh: inhibitors of CSN-mediated cullin deneddylation, primary screen, biochemical, fluorescence polarization, uHTS; COP9 signalosome complex subunit 5 (Homo sapiens), Q92905; Purified CSN, SCF-Nedd8-OG deneddylation; inhibition, % at 12.5 µM; actives 0.38% (n = 360,000); AID 651999, 2013;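 active = pattern-corrected inhibition above about 35%, with an unprinted fluorescence ratio check between 0.5 and 1.5, limit read from the data, passing the limit was not always enough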
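Schedule: reaction 90 min, room temperature / Assay system: HEK293T-derived human Csn5 enzyme / Input: Csn5 at 0.24 nM final / Measure: inhibition of Csn5 cleavage, % / Control set: substrate-only high control, full reaction low control / Technique: fluorescence polarization of the substrate / Buffer or medium: Tris/NaCl/DTT buffer, pH 7.5 / Reagent: SCFSkp2-Nedd8OG substrate at 10 nM final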
caTPT1 confirm: Candida albicans TPT1 inhibitors, confirmation, biochemical, fluorescence polarization, triplicate; recombinant caTPT1, RNase T1 coupled; shares compounds with TPT1 inh; actives 74% (n = 2,400); inhibition, % at 5 µM;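 active = inhibition above the primary screen limit, the mean inhibition of all tested compounds plus 3 SD, cut at about 25% in these data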
RNase T1 counter: RNase T1 inhibitors, counter-screen for TPT1 inhibitor project, biochemical, fluorescence polarization; shares compounds with TPT1 inh; RNase T1 cleavage, 1536-well; inhibition, % at 5 µM; actives 83% (n = 2,400);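 active = inhibition above the solvent-only control well mean plus 3 SD, limit set per screening run, cut at about 23% in these data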;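 also: inhibitors block cleavage so intact labeled substrate keeps polarization high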
Rpn11 confirm: Rpn11 (PSMD14) deubiquitinase inhibitors, confirmation, biochemical, fluorescence polarization, single concentration. shares compounds with Rpn11 inh. purified human 26S proteasome, Ub4-pepOG fluorescence polarization; proteasome pretreated with epoxomicin. inhibition, % at 20 µM. actives 29% (n = 1,900)
MMP-2 counter: MMP-2 enzyme inhibition, confirmation, counter-screen for RPN11 inhibitor project, biochemical, fluorescence, single concentration; inhibition, % at 20 µM; actives 4% (n = 1,900); AID 602330, 2012; recombinant MMP-2, FRET peptide cleavage fluorescence; shares compounds with Rpn11 inh;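 also: human MMP-2 activated beforehand with APMA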
Thrombin FP: bovine thrombin protease inhibition, confirmation, counter-screen for Rpn11 inhibitor project, biochemical, fluorescence polarization, single concentration | AID 602333, 2012 | shares compounds with Rpn11 inh | inhibition, % at 20 µM | actives 13% (n = 1,900) | bovine thrombin cleavage of Ub4-pepOG;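 active = mean inhibition at least 40% at 20 µM, or signal 3 deviations below plate average, so some actives read negative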
Target sequence (P00735 whole entry, looked up): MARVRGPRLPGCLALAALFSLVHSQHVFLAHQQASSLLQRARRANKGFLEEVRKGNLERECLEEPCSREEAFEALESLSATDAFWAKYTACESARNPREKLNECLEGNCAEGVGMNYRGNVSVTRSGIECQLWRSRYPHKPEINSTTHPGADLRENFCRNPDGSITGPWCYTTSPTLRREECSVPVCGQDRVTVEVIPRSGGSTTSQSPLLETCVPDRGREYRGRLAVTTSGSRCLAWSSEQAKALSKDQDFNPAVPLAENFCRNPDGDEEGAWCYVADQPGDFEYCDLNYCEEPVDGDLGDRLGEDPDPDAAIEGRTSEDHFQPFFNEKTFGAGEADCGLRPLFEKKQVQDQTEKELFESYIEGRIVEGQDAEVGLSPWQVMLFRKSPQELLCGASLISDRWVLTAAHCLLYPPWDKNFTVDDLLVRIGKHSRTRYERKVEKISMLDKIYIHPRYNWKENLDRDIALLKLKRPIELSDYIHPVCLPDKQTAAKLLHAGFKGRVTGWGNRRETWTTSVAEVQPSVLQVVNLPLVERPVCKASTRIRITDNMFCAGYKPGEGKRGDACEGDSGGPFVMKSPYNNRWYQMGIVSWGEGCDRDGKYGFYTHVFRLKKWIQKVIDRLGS
HNF4a DNA conf: change in HNF4A binding to DNA, retest, confirmation, biochemical, fluorescence polarization, FITC-DNA. shares compounds with HNF4A DNA FP. 1 h. activity change, % at 12.5 µM. actives 99% (n = 210). AID 1224897, 2016; call rule not given here
Large screens that a line does not name were inactive (follow-up assays come after a bar, where shown). Rows were chosen to be rich in hits. Some 1.5% of all compounds tested hit in one or more screens of this group. Rule as the data show it, unless noted: active = inhibition above about 40%; inactive = the rest.

C=CCn1c(O)c(C(CC)=NCC2CCCO2)c(=O)[nH]c1=O (configuration not stated)	none
O=C1NC(=O)N(c2ccc(Cl)cc2)C(=O)/C1=C\c1ccc(Sc2nc3ccccc3[nH]2)o1	Rpn11 inh 52 | Rpn11 confirm 74 | MMP-2 counter inactive | Thrombin FP 49
CN(C)CCCN=Cc1c(O)n(CCc2ccccc2)c(=O)[nH]c1=O	TPT1 inh 72, HNF4A DNA FP 43, Rpn11 inh 41 | caTPT1 confirm 65 | RNase T1 counter 82 | Rpn11 confirm 79 | MMP-2 counter inactive | Thrombin FP 62 | HNF4a DNA conf 60
CCN(CC)CCOC(=O)c1ccc(N=Cc2c(O)[nH]c(=O)[nH]c2=O)cc1	TPT1 inh 60, HNF4A DNA FP 60, Rpn11 inh 99, CSN deneddyl inh 48 | caTPT1 confirm 70 | RNase T1 counter 87 | Rpn11 confirm 104 | MMP-2 counter inactive | Thrombin FP 73 | HNF4a DNA conf 99
CCCCCC1(C(C)C)C(=O)NC(=S)NC1=O	none (no result: TPT1 inh)
CN1CCC(O)(c2cccs2)C(C(=O)c2cccs2)C1 (configuration not stated)	none
COc1ccc(OC)c(-n2c(O)c(C=Nc3c(C)n(C)n(-c4ccccc4)c3=O)c(=O)[nH]c2=S)c1	Rpn11 inh 66 | Rpn11 confirm 41 | MMP-2 counter inactive | Thrombin FP inactive
COc1ccc(CN2CCN(C(=O)COc3ccc4ccccc4c3)CC2)c(OC)c1	none
O=C1NC(=O)C(=Cc2ccc(Sc3ccccc3)o2)C(=O)N1	none
Cn1c(=O)c2c(nc(N/N=C/c3c(O)n(C4CCCCC4)c(=S)[nH]c3=O)n2C)n(C)c1=O	Rpn11 inh 42 | Rpn11 confirm inactive | MMP-2 counter inactive | Thrombin FP inactive
CCCOP(=O)(OCCC)C(NC(=O)c1ccccc1)=C(Cl)Cl	none
NC(N)=N/N=C/c1ccc(N(c2ccccc2)c2ccccc2)cc1	Rpn11 inh 91 | Rpn11 confirm 71 | MMP-2 counter inactive | Thrombin FP inactive
O=C(N/N=C/c1c(O)n(CCC2=CCCCC2)c(=S)[nH]c1=O)c1ccccc1	Rpn11 inh 48 | Rpn11 confirm 76 | MMP-2 counter inactive | Thrombin FP inactive
CSc1nc(C)c(Br)c(N2CC2)n1	none (no result: TPT1 inh)
CCC(C)N1CCN(C(=O)COc2ccc3ccccc3c2)CC1 (configuration not stated)	Rpn11 inh 79 | Rpn11 confirm inactive | MMP-2 counter inactive | Thrombin FP inactive

Compound activity from PubChem BioAssay.
